EC50, Efficacy and Activity data for ten compounds are collected here from ChEMBL document CHEMBL3046392, “Antifungal activities of N-arylbenzenesulfonamides against phytopathogens and control efficacy on wheat leaf rust and cabbage club root diseases” (Biosci Biotechnol Biochem, 2002).

In brackets after ≈: the same amount, converted by molar mass.

What all share (assay type): functional
The test system of one assay is Globisporangium ultimum. The assay can be described thus: Antifungal activity against Pythium ultimum assessed as mycelial growth inhibition after 2 to 6 days. The conditions noted are these: read-out: ED50 (the source's name). In a few lines:
(§1)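 Serially diluted compound was mixed into 1/5-strength PDA plates at […]. A 5-mm agar plug of each fungus was placed at the plate centre, with three replicate plates per concentration per fungus. Plates were incubated at 25 °C for 2–6 days, radial growth was measured, and ED₅₀ for mycelial growth inhibition was derived by probit analysis.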

In another assay the test system is Rhizoctonia solani. In words: Antifungal activity against Rhizoctonia solani assessed as mycelial growth inhibition after 2 to 6 days. The conditions noted are these: read-out: ED50 (the source's name). The gist of the method:
as §1

In assay [1] the test system is Phytophthora capsici. The assay can be described thus: Antifungal activity against Phytophthora capsici assessed as mycelial growth inhibition after 2 to 6 days. The conditions noted are these: read-out: ED50 (the source's name). In a few lines: as §1
Assay [2] deals with Botrytis cinerea. The assay can be described thus: Antifungal activity against Botryotinia fuckeliana assessed as mycelial growth inhibition after 2 to 6 days. The conditions noted are these: read-out: ED50 (the source's name). In a few lines: as §1
Assay [3] has as its system Plasmodiophora brassicae. In words: Antifungal activity against Plasmodiophora brassicae in cabbage seedlings transplanted after soil infestation with fungus followed by compound application to soil assessed as cabbage club root disease control efficacy at 19 ug/ml measured after 35 days post fungal inoculation. In a few lines:
(§2)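 Soil was inoculated with P. brassicae spore suspension (2×10⁶ spores/ml), then cabbage seedlings were transplanted. 10 ml of each compound solution was applied to assess disease suppression. Disease severity was assessed 35 days after inoculation, with control value calculated relative to untreated plants.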

Assay [4] concerns Plasmodiophora brassicae. The assay can be described thus: Antifungal activity against Plasmodiophora brassicae in cabbage seedlings transplanted after soil infestation with fungus followed by compound application to soil assessed as cabbage club root disease control efficacy at 167 ug/ml measured after 35 days post fungal inoculation. In a few lines:
as §2

Assay [5] concerns Plasmodiophora brassicae. In words: Antifungal activity against Plasmodiophora brassicae in cabbage seedlings transplanted after soil infestation with fungus followed by compound application to soil assessed as cabbage club root disease control efficacy at 500 ug/ml measured after 35 days post fungal inoculation. In a few lines: as §2
Assay [6] relates to Plasmodiophora brassicae. In words: Antifungal activity against Plasmodiophora brassicae in cabbage seedlings transplanted after soil infestation with fungus followed by compound application to soil assessed as cabbage club root disease control efficacy at 56 ug/ml measured after 35 days post fungal inoculation. The gist of the method:
as §2

The subject of a further assay is Corticium. In words: Antifungal activity against Corticium sasaki Matsu infected compound pre-treated rice seedlings at third-leaf stage assessed as rice sheath blight disease control values at 50 ug/ml measured after 4 days post fungal inoculation. In a few lines: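 Rice seedlings at third-leaf stage were sprayed with compound in water+methanol (95+5) plus Tween 20 (250 mg/l) and left 24 h. They were inoculated with 7-day-old wheat–rice bran cultures of C. sasaki and held 4 days dark at 25 °C, 100% RH, then 4 days in a growth chamber (25 °C, 100% RH, 12 h light). Control value was calculated from disease severity relative to untreated plants.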

Assay [7] concerns Phytophthora capsici. The assay can be described thus: Antifungal activity against Phytophthora capsici infected on compound pre-treated tomato seedlings at second-leaf stage assessed as tomato late blight disease control values at 50 ug/ml measured after 3 to 4 days post fungal inoculation.
A further assay deals with Pyricularia grisea. In words: Antifungal activity against Magnaporthe grisea infected on compound pre-treated rice seedlings at second-leaf stage assessed as rice blast disease control values at 50 ug/ml measured after 5 days post fungal inoculation. In a few lines: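 Rice seedlings grown in greenhouse pots at 25±5 °C, sprayed with compound in water+methanol (95+5) containing Tween 20 (250 mg/l) as wetting agent, left 24 h, then inoculated with M. grisea. Disease severity read as percentage infected leaf area 5 days after inoculation. Control value (%) = 100 × (untreated severity − treated severity)/untreated severity.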

In a further assay the test system is Puccinia recondita. The assay can be described thus: Antifungal activity against Puccinia recondita infected on compound pre-treated wheat seedlings at first-leaf stage assessed as wheat leaf rust disease control values at 50 ug/ml measured after 7 days post fungal inoculation. The gist of the method: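 First-leaf wheat seedlings were sprayed with compound in water+methanol (95+5) with Tween 20 (250 mg/l) and left 24 h. They were sprayed with P. recondita spores (0.67 g/l, Tween 20 250 mg/l) and kept 1 day in a moist chamber at 20 °C, then moved to an incubation room. Infected leaf area was rated 7 days post-inoculation and converted to a control value relative to untreated plants.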

The subject of assay [8] is Botrytis cinerea. The assay can be described thus: Antifungal activity against Botryotinia fuckeliana infected compound pre-treated tomato seedlings at second-leaf stage assessed as tomato gray mould disease control values at 50 ug/ml measured after 3 to 4 days post fungal inoculation. In a few lines:
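Greenhouse-grown potted tomato seedlings at second-leaf stage were sprayed with compound in water+methanol (95+5) with Tween 20 (250 mg/l), left 24 h, then spray-inoculated with B. cinerea spore suspension. Plants were kept in the dark at 25 °C, 100% RH. Severity was scored after 3–4 days, and control value = 100 × (untreated − treated severity)/untreated severity.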

The test system of a further assay is Blumeria hordei. In words: Antifungal activity against Blumeria graminis f. sp. hordei infected compound pre-treated barley seedlings at first-leaf stage assessed as barley powdery mildew disease control values at 50 ug/ml measured after 7 days post fungal inoculation. In a few lines:
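Pot-grown barley seedlings at first-leaf stage were sprayed with compound dissolved in water+methanol (95+5) containing Tween 20 (250 mg/l), left 24 h, then inoculated with the powdery mildew fungus. Control value = 100 × (untreated − treated severity)/untreated severity.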

For `O=[N+]([O-])c1ccc(NS(=O)(=O)c2ccccc2)c(C(F)(F)F)c1`, the EC50 was 19.3 µg/mL (≈ 55.8 µM) in the assay on Globisporangium ultimum, 28.5 µg/mL (≈ 82.3 µM) with Rhizoctonia solani, 18.5 µg/mL (≈ 53.4 µM) with Phytophthora capsici [1] and 33.1 µg/mL (≈ 95.6 µM) in the assay on Botrytis cinerea [2].
On to `O=[N+]([O-])c1ccc(NS(=O)(=O)c2ccccc2)cc1`, for which the EC50 with Globisporangium ultimum amounted to 6.9 µg/mL (≈ 24.8 µM); in the assay with Rhizoctonia solani it was 42.3 µg/mL (≈ 152 µM); in the assay with Phytophthora capsici [1] it was 10.3 µg/mL (≈ 37 µM); in the assay with Botrytis cinerea [2], 65.7 µg/mL (≈ 236 µM).
For `O=[N+]([O-])c1ccc(NS(=O)(=O)c2ccc(Cl)c(C(F)(F)F)c2)c(Cl)c1` [FLUSULFAMIDE], the Efficacy in the assay on Plasmodiophora brassicae [3] was 0%; with Plasmodiophora brassicae [4] it was 42%; in the assay with Plasmodiophora brassicae [6] it was 17%. Moreover, the Activity in the assay with Plasmodiophora brassicae [5] stood at 62%.
For the compound `O=[N+]([O-])c1cccc(S(=O)(=O)Nc2ccc(F)c(C(F)(F)F)c2)c1`, the EC50 amounted to 10.1 µg/mL (≈ 27.7 µM) in the assay on Globisporangium ultimum, 6 µg/mL (≈ 16.5 µM) in the assay on Rhizoctonia solani, 60.8 µg/mL (≈ 167 µM) in the assay with Phytophthora capsici [1] and 3.5 µg/mL (≈ 9.61 µM) in the assay with Botrytis cinerea [2].
Regarding `O=S(=O)(Nc1ccc(C(F)(F)F)cc1)c1ccccc1`, the Efficacy with Plasmodiophora brassicae [3], with Plasmodiophora brassicae [4], with Plasmodiophora brassicae [5] and in the assay with Plasmodiophora brassicae [6] was 0% each time. Further, the Activity in the assay with Corticium, in the assay with Phytophthora capsici [7], in the assay with Pyricularia grisea, in the assay on Puccinia recondita, in the assay with Botrytis cinerea [8] and in the assay on Blumeria hordei was 0% in each case. The EC50 with Globisporangium ultimum was 11.7 µg/mL (≈ 38.8 µM); in the assay with Rhizoctonia solani it was 24.1 µg/mL (≈ 80 µM); in the assay with Phytophthora capsici [1], 14.6 µg/mL (≈ 48.5 µM); in the assay with Botrytis cinerea [2], 14.8 µg/mL (≈ 49.1 µM).
For the compound `O=S(=O)(Nc1ccccc1)c1ccccc1` [PHENYL(PHENYLSULFONYL)AMINE], the EC50 with Globisporangium ultimum was 75.4 µg/mL (≈ 323 µM); in the assay on Rhizoctonia solani it was 68.9 µg/mL (≈ 295 µM); in the assay with Phytophthora capsici [1], 66.6 µg/mL (≈ 285 µM); in the assay with Botrytis cinerea [2], 239 µg/mL (≈ 1030 µM).
As to `O=[N+]([O-])c1ccc(NS(=O)(=O)c2ccccc2)c(Cl)c1`, the Efficacy in the assay on Plasmodiophora brassicae [3] worked out at 17%; with Plasmodiophora brassicae [4], 82%; in the assay on Plasmodiophora brassicae [5], 95%; with Plasmodiophora brassicae [6], 83%. The Activity in the assay on Corticium was 0%; in the assay on Phytophthora capsici [7], 0%; with Pyricularia grisea it was 3%; in the assay on Puccinia recondita, 9%; in the assay with Botrytis cinerea [8] it was 0%; in the assay on Blumeria hordei it was 2%. The EC50 is 5.4 µg/mL (≈ 17.3 µM) in the assay on Globisporangium ultimum, 14.4 µg/mL (≈ 46 µM) in the assay on Rhizoctonia solani, 9 µg/mL (≈ 28.8 µM) with Phytophthora capsici [1] and 28 µg/mL (≈ 89.5 µM) in the assay on Botrytis cinerea [2].
As to `O=S(=O)(Nc1ccc(F)c(C(F)(F)F)c1)c1ccccc1`, the EC50 with Globisporangium ultimum was determined as 13.5 µg/mL (≈ 42.3 µM); in the assay on Rhizoctonia solani it was 16.8 µg/mL (≈ 52.6 µM); in the assay on Phytophthora capsici [1], 5.6 µg/mL (≈ 17.5 µM); in the assay on Botrytis cinerea [2] it was 10.7 µg/mL (≈ 33.5 µM).
As for `O=[N+]([O-])c1cccc(S(=O)(=O)Nc2ccc([N+](=O)[O-])cc2Cl)c1`, the EC50 in the assay with Globisporangium ultimum amounted to 7.2 µg/mL (≈ 20.1 µM); with Rhizoctonia solani it was 34.8 µg/mL (≈ 97.3 µM); in the assay on Phytophthora capsici [1], 7 µg/mL (≈ 19.6 µM); with Botrytis cinerea [2], 63.6 µg/mL (≈ 178 µM).
Regarding `O=[N+]([O-])c1cccc(S(=O)(=O)Nc2ccc([N+](=O)[O-])cc2C(F)(F)F)c1`, the EC50 in the assay on Globisporangium ultimum stood at 155 µg/mL (≈ 397 µM); with Rhizoctonia solani, 26.2 µg/mL (≈ 67 µM); in the assay on Phytophthora capsici [1], 233 µg/mL (≈ 595 µM).
